Results from different studies.
Compare with care: the assays were run in different laboratories.
MTNR1A: Melatonin receptor type 1A (MTNR1A, Homo sapiens, UniProt P48039)
FLT3: Receptor-type tyrosine-protein kinase FLT3 (FLT3, Homo sapiens, UniProt P36888)

Structure (SMILES)	target	read-out	action	method	setting	quantity	result
COC(=O)c1ccc(CSc2nnc(C3CC3)[nH]2)cc1	MTNR1A	cAMP	agonist	luciferase		EC50	777 nM
Cc1cc(Nc2cc3ncccc3c(N[C@@H]3C[C@H]4CC[C@@H](C3)N4CCC#N)n2)n[nH]1	FLT3	binding		competition with immobilised ligand		Kd	40 nM
COc1ccc2ncn(CCNC(C)=O)c2c1	MTNR1A	cAMP	agonist	TR-FRET		EC50	1120 nM
Cc1cnc(-c2ccc(-c3ccc(NC(=O)Nc4c(F)cc(F)cc4F)cc3F)c3c2C(=O)NC3)[nH]1	Tyrosine-protein kinase receptor Tie-1 (TIE1, Homo sapiens, UniProt P35590)	binding		competition with immobilised ligand		Kd	18 nM
COc1ccc(CN(C)C(=O)c2cc(F)c[nH]2)cc1O	MTNR1A	cAMP	agonist	luciferase		EC50	21.1 nM
COc1cc2c(CCNC(C)=O)c[nH]c2cc1I	MTNR1A	GTPγS binding	agonist	radiometric	cell membranes	EC50	10 nM
CC(C)Nc1ccnc(Nc2cccc(-c3cnccn3)c2)n1	FLT3	enzyme activity	inhibitor			IC50	11 nM
Cc1cc2nc3c(=O)[nH]c(=O)nc-3n(C[C@H](O)[C@H](O)[C@H](O)COP(=O)(O)OP(=O)(O)OC[C@H]3O[C@@H](n4cnc5c(N)ncnc54)[C@H](O)[C@@H]3O)c2cc1C	Annexin A7 (Homo sapiens, UniProt P20073)	binding			lysate	Kd	30 nM
c1ccc(-c2cccc(Nc3nccc(NC4CCCCC4)n3)c2)nc1	FLT3	enzyme activity	inhibitor			IC50	1710 nM
COc1ccc(Br)c(CNc2cccnc2)c1	MTNR1A	cell-free assay				Ki	347 nM
CCc1ccc2scc(CCNC(C)=O)c2c1	MTNR1A	β-arrestin recruitment	agonist			EC50	12 nM
NC(=O)c1ccc(Nc2nccc(NC3CCCCC3)n2)cc1	FLT3	enzyme activity	inhibitor			IC50	14 nM
